Assay outcomes (PubChem BioAssay)
ABCB6 inh 2 – human ABCB6 transporter inhibition; Q9NP58; K562-ABCB6 porphyrin accumulation, flow cytometry, 1 h; hits give low values; fluorescence ratio to DMSO, % at 10 µM; hit rate 0.19% among 360,000; AID 602162;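 active means fluorescence ratio to DMSO below 75%, the collection mean minus 3 SD; inconclusive means too few cells collected in the well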;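 further: signal is porphyrin accumulated inside mitochondria; 100% equals median channel fluorescence of DMSO control wells; lower ratio means ABCB6 inhibition with less porphyrin fluorescence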
V-ATPase pHluor – yeast V-ATPase proton transport regulation by pHLuorin; S. cerevisiae, pHLuorin cytosolic pH fluorescence; response, % at 10 µM; hit rate 0.37% among 350,000; AID 504577; in the data active means response mostly above about 7.3%, no sharp cut-off; inactive means mostly below about 5.4%; further: actives read high
pCIP destab – compounds decreasing mouse p/CIP protein stability; AID 1984; hit rate 0.01% among 290,000; decrease of EGFP signal, % at 10 µM; Q05BA5; F442A p/CIP-EGFP cells, EGFP fluorescence, 16 h;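 active means EGFP signal decrease of at least 30% at 10 µM or well 3 SD below plate mean, unless failing retest; inactive means the rest, including hits failing retest or dose response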
Cl transport mod – KCC2 (human) Cl- transport modulation. Q9H2X9. KCC2 cells, thallium flux FluoZin-2 fluorescence. B-score of Tl+ flux slope (higher = more flux/activation; lower = inhibition) at 10 µM. hit rate 2.2% among 190,000;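 active means thallium flux slope and its plate-corrected score both differing from the plate sample mean at a set confidence after two filtering rounds, in either direction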;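 further: slope of fluorescence scaled to starting intensity during 10 to 20 s after thallium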
Target sequence (Q9H2X9 whole entry, looked up): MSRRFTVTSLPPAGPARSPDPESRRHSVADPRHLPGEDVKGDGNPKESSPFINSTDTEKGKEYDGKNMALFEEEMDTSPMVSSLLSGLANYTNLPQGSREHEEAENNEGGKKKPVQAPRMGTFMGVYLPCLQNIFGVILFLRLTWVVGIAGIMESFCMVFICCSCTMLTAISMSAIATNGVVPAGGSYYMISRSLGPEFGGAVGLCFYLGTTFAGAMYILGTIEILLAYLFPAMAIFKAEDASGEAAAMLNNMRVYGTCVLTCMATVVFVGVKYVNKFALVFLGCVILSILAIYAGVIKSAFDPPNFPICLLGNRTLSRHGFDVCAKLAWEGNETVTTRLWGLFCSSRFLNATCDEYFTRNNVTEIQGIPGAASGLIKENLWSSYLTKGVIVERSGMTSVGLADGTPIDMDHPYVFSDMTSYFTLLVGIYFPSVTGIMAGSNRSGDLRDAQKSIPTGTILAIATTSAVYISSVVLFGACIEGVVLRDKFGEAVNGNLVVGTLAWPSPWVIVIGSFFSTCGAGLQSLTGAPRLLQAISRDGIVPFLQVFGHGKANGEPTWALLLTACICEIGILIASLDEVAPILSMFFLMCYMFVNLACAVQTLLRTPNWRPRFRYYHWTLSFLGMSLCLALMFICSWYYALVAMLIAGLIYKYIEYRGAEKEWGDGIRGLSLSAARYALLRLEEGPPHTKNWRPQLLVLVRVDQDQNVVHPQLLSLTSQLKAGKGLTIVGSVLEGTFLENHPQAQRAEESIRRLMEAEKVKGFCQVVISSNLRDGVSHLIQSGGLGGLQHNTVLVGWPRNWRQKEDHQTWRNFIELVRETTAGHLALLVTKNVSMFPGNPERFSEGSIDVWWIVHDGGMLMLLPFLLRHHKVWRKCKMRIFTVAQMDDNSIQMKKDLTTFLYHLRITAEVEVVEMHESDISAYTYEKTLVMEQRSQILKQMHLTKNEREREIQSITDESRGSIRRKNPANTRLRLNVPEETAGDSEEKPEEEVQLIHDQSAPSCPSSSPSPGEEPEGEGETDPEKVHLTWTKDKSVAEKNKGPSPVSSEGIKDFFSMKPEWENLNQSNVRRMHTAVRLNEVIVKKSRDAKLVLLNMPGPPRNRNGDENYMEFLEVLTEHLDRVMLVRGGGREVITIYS
Dynein transport – blocks dynein driven cargo transport along microtubules. 3617.4 mouse cells, GR-EGFP nuclear translocation imaging; test concentration mostly 20 µM; stimulated with dexamethasone, 1 µM; hits give low values. z-score, hits read low. hit rate 0.47% among 220,000;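 active means plate z-score of nuclear minus cytoplasmic receptor signal below a set negative limit, without overly bright fluorescence or cell loss, cut at about -3.5 in these data, passing the limit was not always enough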;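 further: z-score of nuclear minus cytoplasmic ring GR-EGFP intensity difference per well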
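Buffer or medium: tet-free, stripped-serum medium; Also added: dexamethasone, 1.0 µM final; Technique: high-content fluorescence imaging after fixation; Times: 48 h induction, 1 h compound, 30 min dex at 37 °C; Read-out: per-cell GR-EGFP intensity, nucleus versus surrounding cytoplasmic ring, well-averaged.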
KCC2 secondary – confirmation of human KCC2 transport modulators; shares compounds with Cl transport mod; normalised thallium flux (F/F0 slope) at 10 µM; AID 1713; hit rate 15% among 3,700; HEK293-KCC2, thallium flux, FluoZin2 fluorescence; hits give high values;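 active means thallium flux slope above the same plate's solvent-only control mean plus 3 SD; inconclusive means the two replicate wells disagree; inactive means no significant difference from solvent-only control wells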
KCC2 bumet counter – thallium flux despite bumetanide block in KCC2 cells, secondary assay 3; shares compounds with Cl transport mod; HEK293-KCC2 + bumetanide/ouabain, thallium flux FluoZin2; hits give high values; normalized thallium flux at 10 µM; hit rate 49% among 3,700;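 active means thallium entry rate above the same plate's blocked-transporter control wells by more than 3 SD; inconclusive means the two repeat wells disagree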;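 further: raw slope of fluorescence over initial fluorescence between 10 and 20 s after thallium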
KCC2 secondary2 – KCC2 (human) modulation, second secondary assay; HEK293-KCC2, thallium flux FluoZin2 fluorescence; actives lie on both sides; F/F0 rise rate, 10–20 s post-thallium; shares compounds with Cl transport mod; hit rate 23% among 3,700; normalized thallium flux at 10 µM; AID 1715;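 active means thallium flux slope more than 3 SD above or below the plate's solvent-only control mean, mostly below; inconclusive means the two repeat wells disagreed; inactive means no significant shift from solvent-only controls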;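 further: raw slope with 0.1% DMSO as baseline and bumetanide as block control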
HEK293 Tl flux – acts in parental HEK cells, KCC2 counter-screen | shares compounds with Cl transport mod | AID 1716 | HEK293 parental cells, thallium flux FluoZin2, ouabain; baseline-ratio fluorescence slope, 10–20 s after thallium | hit rate 46% among 3,700 | thallium flux rate (normalised fluorescence) at 10 µM;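 active means thallium flux rate significantly above the same plate's solvent-only control wells, beyond their mean plus 3 SD; inconclusive means the two replicate wells gave conflicting results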
KCC2 ouabain – KCC2 (human) modulation, ouabain retest; raw Tl+ flux slope (below DMSO = inhibition, above = activation) at 10 µM; hit rate 48% among 3,700; shares compounds with Cl transport mod; HEK293-KCC2, thallium flux FluoZin2 fluorescence; bidirectional: low = inhibitor, high = activator;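 active means thallium flux slope beyond 3 SD from same-plate DMSO control mean in most replicates, usually higher, sometimes lower; inconclusive means repeat tests gave conflicting results; inactive means no significant difference from controls in most replicates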;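 further: slope of initial-normalized fluorescence between seconds 10 and 20 after thallium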
HEK293 Tl flux2 – acts in parental HEK cells, second KCC2 counter-screen. shares compounds with Cl transport mod. HEK293 parental, thallium flux FluoZin-2 fluorescence slope. thallium flux slope at 10 µM. hit rate 33% among 3,700;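 active means thallium flux slope above the same plate's solvent-control mean plus 3 SD in both duplicate wells; inconclusive means duplicate wells that disagreed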;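 further: run without ouabain in cells lacking the KCC2 cotransporter; slope of fluorescence scaled to its starting value between 10 and 20 s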
Active calls of the source: *; ? = inconclusive; · = no result given. This excerpt belongs to a sample that is enriched for hits.

SMILES | ABCB6 inh 2 | V-ATPase pHluor | pCIP destab | Cl transport mod | Dynein transport | KCC2 secondary | KCC2 bumet counter | KCC2 secondary2 | HEK293 Tl flux | KCC2 ouabain | HEK293 Tl flux2
CC(=O)Nc1ccc(NC(=O)c2ccc(CSc3ccccc3)o2)cc1 | 87 | -3 | 0 | -4.1* | -0.8 | 0.0062 | 0.0072 | 0.025* | 0.0071 | 0.015* | ?
O=C1/C(=C/c2cccs2)SC(=S)N1NS(=O)(=O)c1ccccc1 | 99 | 3 | -15 | 8.8* | -0.46 | 0.014* | 0.029* | 0.036 | 0.016* | 0.026 | 0.014*
O=C(NCc1ccccc1)c1ccc(CS(=O)(=O)Cc2ccccc2F)o1 | 100 | -2 | 3 | -0.28 | 0.061 | · | · | · | · | · | ·
CC1(C)N(O)CC(c2cccs2)=[N+]1[O-] | 93 | 3 | -2 | 2.9* | 2 | 0.0082 | 0.0054 | 0.028 | 0.0067 | 0.02 | 0.0099
COC(=O)c1ccccc1NC(=S)NC(NC(=O)COc1ccccc1)C(Cl)(Cl)Cl (stereo not given) | 92 | -6 | -3 | · | -0.77 | 0.0078 | ? | 0.031 | ? | 0.025* | 0.011
Sc1nnc(-c2ccc(Cl)cc2)n1Cc1ccccc1 | 96 | 0 | · | · | · | · | · | · | · | · | ·
CCc1nnc(N/N=C/c2c(C)[nH]c3ccccc23)n1N | 104 | -2 | -15 | 0.18 | -1 | · | · | · | · | · | ·
CCOc1ncccc1C(=O)Nc1ccc(C)c(S(=O)(=O)N2CCCCCC2)c1 | 95 | 4 | · | · | · | · | · | · | · | · | ·
O=C(Nc1nccs1)c1nc(-c2ccccc2)n(-c2ccccc2)n1 | 96 | -1 | -8 | 5.3* | -0.12 | 0.012 | 0.023* | 0.032 | 0.011* | 0.023 | 0.011
Cc1cccc(N2C(N)=C(C#N)C(C#N)(C#N)C2c2ccccc2)c1 (stereo not given) | 96 | 2 | -11 | -1.7 | -1.3 | · | · | · | · | · | ·
CCOC(=O)c1sc2nc(CC(=O)OC)nc(NCc3ccco3)c2c1C | 104 | · | -37 | -0.91 | -1 | · | · | · | · | · | ·
CSCCC(=O)N1CCCC(CNC(=O)c2ccc(-c3ccccc3)cc2)C1 (stereo not given) | 105 | 1 | -16 | -5.8* | -1.2 | 0.006 | 0.0049 | 0.021* | 0.0075 | 0.013* | 0.01
Cc1ccc(NC(=O)c2ccc(=O)[nH]c2)cc1S(=O)(=O)N1CCCCCC1 | 97 | 1 | · | · | · | · | · | · | · | · | ·
COCc1cc(C)nc(SCC(=O)NC2CCCCC2C)c1C#N (stereo not given) | 96 | 0 | 2 | · | · | · | · | · | · | · | ·
Cc1ccccc1C(=O)Nc1ccccc1C(=O)N1CCC(C)CC1 | 99 | -5 | -6 | · | · | · | · | · | · | · | ·
CC(C)(CNC(=S)NCCc1ccccc1)CNC(=S)NCCc1ccccc1 | 97 | 4 | 5 | -5.1* | -0.17 | 0.0076 | 0.0054 | ? | 0.0058 | 0.013* | 0.0094
COc1ccc(CNC(=O)CN(Cc2ccc(OC)cc2)C(=O)CCC(=O)Nc2ccccn2)cc1 | 96 | 1 | -2 | · | · | · | · | · | · | · | ·
NNC(=O)c1nc2ccccc2s1 | 107 | 1 | · | · | · | · | · | · | · | · | ·
O=C(C[n+]1ccccc1)c1ccc(-c2ccccc2)cc1 | 101 | 0 | -1 | -4.6* | -0.46 | 0.015 | 0.0047 | 0.022* | 0.0078 | 0.014 | 0.011
COc1cc(C)c(C)cc1S(=O)(=O)N1CCN(Cc2ccccc2)CC1 | 95 | 3 | 0 | · | 1.1 | 0.0054 | 0.005 | 0.025* | 0.0067 | ? | 0.011
COC(=O)c1ccc(C)c(NC(=S)NCc2ccc(Cl)cc2)c1 | 107 | -1 | -8 | -0.067 | -0.063 | · | · | · | · | · | ·
Cc1ccc(C)c(S(=O)(=O)NC(C)C(=O)Nc2ccc(-c3nc4ccccc4s3)cc2)c1 (stereo not given) | 102 | -2 | -8 | 4.8* | 0.22 | 0.017 | 0.0059* | 0.03 | ? | 0.017 | 0.011
O=C(Nc1ccccc1Oc1cccnc1)C1CCCN(Cc2ccc(F)cc2)C1 (stereo not given) | 100 | 6 | -9 | · | · | · | · | · | · | · | ·
Cc1ccc(C(=O)NNC(=O)CSc2nnc3c(n2)[nH]c2ccc(C)cc23)cc1 | · | 0 | -2 | 5.4* | 1.1 | 0.0065 | 0.0043 | 0.032 | 0.0073 | 0.018 | 0.011
COc1cc(C(=O)NNC(=S)NC(=O)c2ccc(F)cc2)cc(OC)c1OC | 100 | 0 | -4 | 6.5* | -0.033 | 0.011 | 0.015* | 0.033 | 0.014* | ? | 0.012
SMILES | ABCB6 inh 2 | V-ATPase pHluor | pCIP destab | Cl transport mod | Dynein transport | KCC2 secondary | KCC2 bumet counter | KCC2 secondary2 | HEK293 Tl flux | KCC2 ouabain | HEK293 Tl flux2
O=C(c1cnc(Cc2c[nH]c3ccccc23)c(I)c1)N1CCN(Cc2ccccc2)CC1 | 84 | · | · | · | · | · | · | · | · | · | ·
CC(C)Nc1oc(Cc2cccc3ccccc23)nc1C#N | 96 | 1 | -8 | -4.5* | 0.48 | 0.0068 | 0.0055 | ? | ? | 0.014* | 0.011
CCCCOC(=O)n1c(=S)oc2cc(Cl)ccc21 | 89 | 3 | -2 | 1.2 | 0.11 | · | · | · | · | · | ·
Cc1ccnc(NC(=S)NC(=O)c2cncc(Br)c2)c1 | 99 | 4 | 1 | 8.5* | 0.67 | 0.0068 | 0.019* | 0.032 | 0.015* | ? | 0.014*
O=C(CCCc1c[nH]c2ccccc12)NCc1ccc2c(c1)OCO2 | 97 | 2 | 7 | -4.5* | 0.11 | 0.0068 | 0.0065 | 0.028 | 0.0065 | ? | 0.0098
O=C(O)c1cccc(NC(=S)NC(=O)c2ccncc2)c1 | 96 | -1 | 8 | -0.019 | 0.69 | · | · | · | · | · | ·
Cc1ccccc1-n1c(-c2csc3ccccc23)n[nH]c1=S | 101 | -3 | -2 | 15* | -0.78 | 0.016* | 0.045* | 0.031 | 0.015* | 0.043* | ?
CC(c1ccccc1)n1c(-c2cccs2)nc2c(c(=O)c3ccccc3n2C)c1=O (stereo not given) | 97 | -3 | -20 | -3.6* | 0.55 | 0.0077 | 0.0064 | 0.029 | 0.0057* | 0.018 | 0.0097
CCc1cc(C(=O)N2CCCC(CNC(=O)c3ccc(-c4ccccc4)cc3)C2)no1 (stereo not given) | 96 | -1 | -8 | · | -0.22 | 0.0081 | 0.0066 | 0.028* | 0.0064 | 0.014* | 0.01
CCc1ccc(C2C(C(=O)O)c3ccccc3C(=O)N2C)cc1 (stereo not given) | 100 | 1 | 10 | -0.33 | 2.3 | · | · | · | · | · | ·
O=C(NCc1ccccc1F)c1cccc(S(=O)(=O)N2CCCCCC2)c1 | 104 | -8 | · | · | · | · | · | · | · | · | ·
